In the library only some 2.4% were active in any assay of this set; here they are far more common.
GSTO1 counter = blocks human GSTO1 in RBBP9 counter-screen. P78417. recombinant GSTO1, activity-based probe fluorescence polarization. inhibition, % at 5.96 µM. 300,000 compounds, 1.1% hits. AID 1974;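 active = inhibition above the campaign mean inhibition plus 3 SD, cut at about 35% in these data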
Target sequence (P78417 whole entry, looked up): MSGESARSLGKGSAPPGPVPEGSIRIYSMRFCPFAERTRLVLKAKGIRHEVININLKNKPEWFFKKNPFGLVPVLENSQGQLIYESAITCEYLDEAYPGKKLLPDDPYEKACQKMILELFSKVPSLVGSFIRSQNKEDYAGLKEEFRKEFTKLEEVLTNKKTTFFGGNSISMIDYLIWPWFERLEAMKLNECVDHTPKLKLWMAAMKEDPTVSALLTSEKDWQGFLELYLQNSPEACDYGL
PAD4 inh = blocks human protein arginine deiminase 4; inhibition, % at 6.36 µM; AID 485272; recombinant PAD4, RCA probe fluorescence polarization; 330,000 compounds, 0.41% hits;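 active = percent inhibition above a cutoff equal to the mean of all tested compounds plus 3 SD, cut at about 15% in these data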
TCR-CD3 inh = human TCR-CD3 binding inhibition; TAMRA-labeled TCR probe fluorescence, biochemical; inhibition, % at 9.4 µM; 360,000 compounds, 0.37% hits; in the data active = inhibition above about 19%;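 note: recombinant mutant TCR 2C K166C tagged with TAMRA read by polarization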
SIAE primary = blocks human sialic acid acetylesterase; inhibition, % at 9.66 µM; AID 1053197; 370,000 compounds, 0.69% hits; Q9HAT2; SIAE FP-Rh probe binding, fluorescence polarization;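 active = inhibition above a cutoff: mean of compounds within the control limits plus 3 SD of those, cut at about 17% in these data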
TDP2 absorb = TDP2 (human) inhibition, absorbance primary screen | recombinant TDP2, T5PNP hydrolysis, p-nitrophenol absorbance 415 nm | inhibition, % at 12.8 µM | 370,000 compounds, 0.34% hits;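 active = inhibition above the mean of all tested compounds plus 3 SD, set per campaign, cut at about 25% in these data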
Target sequence (O95551 whole entry, looked up): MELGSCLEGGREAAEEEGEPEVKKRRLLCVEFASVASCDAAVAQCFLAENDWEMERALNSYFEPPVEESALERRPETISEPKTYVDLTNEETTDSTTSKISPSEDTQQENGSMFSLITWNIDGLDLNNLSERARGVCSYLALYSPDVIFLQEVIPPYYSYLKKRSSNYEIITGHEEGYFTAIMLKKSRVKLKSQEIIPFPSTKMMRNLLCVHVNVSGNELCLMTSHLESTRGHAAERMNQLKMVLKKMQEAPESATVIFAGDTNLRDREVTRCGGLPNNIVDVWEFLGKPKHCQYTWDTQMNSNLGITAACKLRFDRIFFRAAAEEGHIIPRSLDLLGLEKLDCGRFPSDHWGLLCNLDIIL
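Read-out basis: percent inhibition. System: recombinant human TDP2. Buffer or medium: Mg2+-containing Tris-HCl buffer, pH 7.5. Repeats: single replicate. Timing: reaction 2 h, 37 °C. Benchmarks: high control without enzyme, low control DMSO plus TDP2. Probe or stimulus: 5 mM T5PNP. Doses: 12.8 µM only. Measured by: epi absorbance of p-nitrophenol freed from T5PNP by hydrolysis.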
Apaf-1 inh = inhibitors of human Apaf-1 apoptosome. AID 489030. inhibition, % at 20 µM. 330,000 compounds, 0.71% hits. reconstituted apoptosome caspase-3 activity, DEVD-Rh110 fluorescence. O14727; active = inhibition of at least 40% at 20 µM
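Medium: Hepes buffer, pH 7.5 / System: biochemical Apaf-1 apoptosome reconstitution / Measured by: Rh110 fluorescence, excitation 480 nm, emission 540 nm / Times: compound with Apaf-1, dATP, procaspase-3 30 min, then 50 min reaction, room temperature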
Numbers stand for hits; – = inactive; · = no result shown.

SMILES	GSTO1 counter	PAD4 inh	TCR-CD3 inh	SIAE primary	TDP2 absorb	Apaf-1 inh
CCN(C(=O)COC(=O)CCC(=O)c1ccccc1)c1c(N)n(Cc2ccccc2)c(=O)[nH]c1=O	·	–	–	25.8	–	–
CSc1ccc(-c2sc(Nc3cccc4ccccc34)n[n+]2-c2ccccc2)cc1	37.0	–	–	–	–	–
NC(=O)C1CCN(C(=O)CSc2ccccn2)CC1	–	–	–	–	–	–
Cn1c(=O)c(-c2cccc(Cl)c2)c(O)c2ccccc21	–	–	–	–	–	–
COc1cc(/C=C2\CC/C(=C\c3cc(OC)c(OC)c(OC)c3)C2=O)cc(OC)c1OC	–	–	–	–	–	–
CC(=O)Oc1ccc(C(=O)OCC(=O)c2c(N)n(C)c(=O)n(C)c2=O)cc1OC(C)=O	35.3	–	–	–	–	–
CCCCCCCCCCCCCCCC[n+]1cccc2ccccc21	–	–	–	–	–	91.1
CCC(=O)Nc1nc(CC(=O)Nc2ccccc2OC)cs1	–	–	–	–	–	–
COc1cc(/C=N/n2c(-c3ccc4c(c3)NC(=O)CO4)csc2=Nc2cccc(C)c2)ccc1O	–	–	–	41.0	–	–
COc1ccc(C/C(C)=N/NC(=O)c2ccc(Cl)cc2)cc1	–	–	–	–	–	–
CCOc1cccc2sc(N(CCCN(C)C)C(=O)c3ccc(S(=O)(=O)N(CC)Cc4ccccc4)cc3)nc12	–	–	–	–	–	67.2
CC1(C)C(=O)N(c2ccccc2F)C(=O)c2ccccc21	–	–	–	–	–	–
Cc1ccc(-c2nc3ccccc3n2C(C(=O)NC(C)(C)C)C2CC2)cc1 (stereo not drawn)	·	·	–	–	–	·
CCc1ccccc1NC(=O)c1ccc([N+](=O)[O-])s1	41.3	–	–	–	–	–
CC(=O)NC(Cc1cccc(F)c1)C(=O)NC1CCN(C(=O)c2cccc(C)c2)CC1 (stereo not drawn)	–	–	–	–	–	–
C/C(=N\OCc1nc2ccccc2c(=O)n1/N=C/c1cc([N+](=O)[O-])ccc1O)c1ccccc1	–	–	23.1	–	–	–
CCN1CCN(c2ccc(NC(=O)CCc3c(C)nc4c(-c5ccccc5)c(C)nn4c3C)cc2)CC1	–	–	–	–	–	48.5
CCOC(=O)c1c(-c2ccccc2)nc2cc(C)ccn12	–	–	–	–	–	–
O=C(NCCc1ccccc1)C(c1cccs1)N(C(=O)c1csnn1)C1CC1 (stereo not drawn)	–	–	–	17.6	–	–
O=C(NCC(F)(F)F)c1ccc(S(=O)(=O)Nc2ccccc2N2CCCC2)cc1	·	–	–	–	–	54.2
CC(C)NC(=O)COc1coc(CN2CCN(c3ccccc3F)CC2)cc1=O	–	–	–	–	–	–
CCOC(=O)c1nc(C)n(-c2cc(Cl)cc(Cl)c2)n1	–	–	–	–	–	–
COCCCN1CCc2[nH]c(=S)[nH]c(=O)c2C1	–	–	–	–	–	–
Cc1cc(-c2ccc(NS(=O)(=O)c3ccccc3)c(C)c2)ccc1NS(=O)(=O)c1ccccc1	·	·	–	–	–	·
CC1(NC(=O)c2ccccc2)CCN(CCCc2ccccc2)C1=O (stereo not drawn)	·	–	–	–	–	–
SMILES	GSTO1 counter	PAD4 inh	TCR-CD3 inh	SIAE primary	TDP2 absorb	Apaf-1 inh
CC(C)(C)c1cc(CCC(=O)NCCc2ccccn2)cc(C(C)(C)C)c1O	–	–	–	–	–	–
CCCCNC(=O)CSc1nc2ccsc2c(=O)n1C1CCN(C(=O)OCC)CC1	–	–	–	–	–	–
CC(=O)N(C)c1ccc(N=Cc2cc3c(cc2[N+](=O)[O-])OCO3)cc1	–	–	–	–	37.4	64.9
Cc1ccc(C)c(N=Cc2cc3c(cc2[N+](=O)[O-])OCO3)c1	–	–	–	26.7	–	–
COc1ccc(S(=O)(=O)Nc2ccc(Cl)cn2)cc1	–	–	–	–	–	–
CC(=O)N(C)C1=C(N2CCOCC2)C(=O)c2ccccc2C1=O	59.3	–	·	·	·	64.8
CCOc1ccccc1-n1c(=S)sc2c(=O)n(-c3ccccc3)c(=S)[nH]c21	–	–	–	18.7	–	–
Cc1ccc(C(=O)NC(=C(Cl)Cl)S(=O)(=O)c2ccccc2)cc1	39.3	–	–	–	–	–
CS(=O)(=O)Oc1ccc(Br)c2cccnc12	–	–	–	–	–	–
C/C(=N/Nc1ccc(C(=O)O)cc1)c1ccc(O)c(O)c1O	44.8	–	–	–	–	–
COc1cc2cc(CCCOC(=O)c3ccc(Br)cc3)oc(=O)c2cc1OC	·	–	–	–	–	–
COc1ccc(Cn2c(SCc3ccccc3C)nc3cc(OC)c(OC)cc3c2=N)cc1	–	–	–	–	–	69.7
O=C(CCCCCNC(=O)c1ccccc1)N=Nc1c(O)[nH]c2c(Br)cc(Br)cc12	56.8	–	·	·	·	–
CCOc1ccc(/C=C2\CCCc3c2nc2ccccc2c3C(=O)O)cc1OC	–	26.8	·	·	·	–
CCN1CC=C2C(C#N)=C(N)C(C#N)(C#N)C(CCc3ccccc3)C2C1 (stereo not drawn)	–	20.0	–	–	–	–
CC(=O)OCC1(C)CN(c2ccccc2)N(C(=O)c2ccc(F)cc2)C1=O (stereo not drawn)	36.1	–	–	–	–	–
COc1ccc(C(=O)Nc2c(O)ccc3ccccc23)cc1	–	–	–	–	–	–
Cc1ccc(S(=O)(=O)Oc2ccccc2/C=N/NC(N)=S)cc1	–	–	–	–	–	–
Cc1ccc(N=Cc2cc3c(cc2[N+](=O)[O-])OCO3)cc1[N+](=O)[O-]	36.4	–	–	–	–	–
CNc1ccc(Br)cc(C(=O)/C=C/c2cccc(OC)c2)c1=O	35.5	–	–	–	–	–
CC1=NN(c2ccccc2)C(=O)/C1=C\c1ccc(Oc2ccc([N+](=O)[O-])cc2[N+](=O)[O-])cc1	76.6	51.1	–	–	78.0	91.9
O=c1cc(N=Nc2ccc(Cl)cc2)[nH]c(=O)[nH]1	47.3	–	–	–	–	·
COc1ccc(-c2nn(-c3ccccc3)cc2/C=N/NC(=O)c2ccc3c(c2)OCO3)cc1	–	–	·	·	·	–
Cc1ccc(NC(=O)c2cc3ccccc3cc2O)cc1	–	–	–	–	–	–
Cc1cc2nc3c(=O)n(CCc4ccccc4)c(=O)[nH]c3nc2cc1N	36.7	–	–	–	–	–
SMILES	GSTO1 counter	PAD4 inh	TCR-CD3 inh	SIAE primary	TDP2 absorb	Apaf-1 inh
O=C(NNC(=O)c1cc(O)c(O)c(O)c1)NC1CCCCC1	35.9	–	–	–	–	–
COc1cc(NC(=O)CSc2nc(=O)n(CCN3CCOCC3)c3c2CCCC3)cc(OC)c1	–	–	–	–	–	–
CC(C)(C)c1ccc(OCC(=O)NNC(=O)CCc2ccccc2)cc1	–	–	–	–	–	–
CCCc1cc(C(=O)Nc2cccc(C(C)=O)c2)no1	35.6	–	–	–	–	–
Cc1c(OCC(N)=O)ccc2c(-c3ccccc3)cc(=O)oc12	–	–	–	–	–	–
BrC(=C\c1ccccc1)/C=N/Nc1nc2ccccc2[nH]1	36.8	–	–	–	–	–
